# Reference: ChEMBL document CHEMBL4602735, “Discovery of (1H-Pyrazolo[3,4-c]pyridin-5-yl)sulfonamide Analogues as Hepatitis B Virus Capsid Assembly Modulators by Conformation Constraint” (J Med Chem, 2020)
# Active and inactive are the calls of the source. The calls are words filed in the database; no cut-off is given here.
# What was measured:
# [1] = Intrinsic clearance in mouse liver microsomes; type: ADME, Microsome; conditions: read-out: CLH
# [2] = Cytotoxicity in human HepAD38 cells assessed as induction of cell killing; type: cell-based
# [3] = Intrinsic clearance in human liver microsomes; type: ADME, Microsome; conditions: read-out: CLH
# Hepatitis B virus [4] = assay: Antiviral activity against HBV infected in human HepAD38 cells assessed as reduction in viral DNA levels incubated for 6 days by PCR analysis; type: functional, organism-based; conditions: HePAD38, 144 h
# Hepatitis B virus [5] = assay: Antiviral activity against multidrug-resistant HBV infected in human HepG2.1403F cells assessed as reduction in viral replication incubated for 6 days by PCR analysis; type: functional, organism-based; conditions: 144 h
# How it was run: (§1)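 Wild-type HBV replication measured in HepAD38 and HepG2.2.15 cells, lamivudine/entecavir-resistant HBV in HepG2.A64 cells (rtL180M+rtT184L+rtM204V) and multidrug-resistant HBV in HepG2.1403F cells (rtL180M+rtM204V+rtS202G+rtN236T). Read-out is reduction of HBV DNA. EC50 is reported as mean ± SD.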
# [6] = Cytotoxicity in human HepG2 cells assessed as induction of cell killing; type: cell-based
# Hepatitis B virus [7] = assay: Antiviral activity against HBV infected in human HepG2.A64 cells containing reverse transcriptase L180M/T184L/M204V mutant assessed as reduction in viral replication incubated for 6 days by PCR analysis; type: functional, organism-based; conditions: HepG2.A64, 144 h; how it was run: as §1
# [8] = Stability in pH 7.4 buffer assessed as compound remaining level at 37 degC by HPLC analysis; type: physicochemical
# How it was run: (§2)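 Prodrug incubated in buffer (0.1 M HCl, pH 5.8, 6.8 or 7.4) at 37 °C; percent of compound remaining determined by HPLC; remaining percentage reported after 3 h, stability meaning no hydrolysis after 2 h.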
# [9] = Half life in mouse plasma by HPLC analysis; type: ADME, cell-free
# How it was run: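 Prodrug incubated in plasma at 37 °C, with percent remaining determined by HPLC to derive half-life.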
# [10] = Stability in pH 6.8 buffer assessed as compound remaining level at 37 degC by HPLC analysis; type: physicochemical; how it was run: as §2
# [11] = Solubility in water at 1 mg at 25 degC by HPLC analysis; type: physicochemical
# How it was run: (§3)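 Solubility determined in water or 0.067 M phosphate buffer at pH 5.8, 6.8 and 7.4. Values are reported in mg/mL; ND means below the detection limit.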
# [12] = Solubility in pH 5.8 phosphate buffer at 1 mg at 25 degC by HPLC analysis; type: physicochemical; how it was run: as §3
# [13] = Solubility in pH 7.4 phosphate buffer at 1 mg at 25 degC by HPLC analysis; type: physicochemical; how it was run: as §3
# [14] = Solubility in pH 6.8 phosphate buffer at 1 mg at 25 degC by HPLC analysis; type: physicochemical; how it was run: as §3
# [15] = Selectivity index, ratio of CC50 for cytotoxicity in human HepAD38 cells assessed as induction of cell killing to EC50 for antiviral activity against HBV infected in human HepAD38 cells assessed as reduction in viral DNA levels incubated for 6 days by PCR analysis; type: toxicity, cell-based; conditions: read-out: Ratio CC50/EC50
# Hepatitis B virus [16] = assay: Antiviral activity against HBV infected in human HepAD38 cells assessed as inhibition of intracellular viral RNA accumulation at 2 uM for 4 days by qPCR or qRT-PCR relative to control; type: functional, organism-based
# How it was run: (§4)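 HepAD38 or HepG2.2.15 cells were treated at 2 µM for 4 days, with medium replaced every 2 days. Intracellular and extracellular DNA and RNA were quantified by qPCR or qRT-PCR, and HBeAg and HBsAg by ELISA. Results were compared with DMSO vehicle as mean ± SD, using a two-tailed t-test.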
# Hepatitis B virus [17] = assay: Antiviral activity against HBV infected in human HepAD38 cells assessed as inhibition of intracellular viral DNA accumulation at 2 uM for 4 days by qPCR or qRT-PCR relative to control; type: functional, organism-based; how it was run: as §4
# Hepatitis B virus [18] = assay: Antiviral activity against HBV infected in human HepG2.2.15 cells assessed as inhibition of intracellular viral DNA accumulation at 2 uM for 4 days by qPCR or qRT-PCR relative to control; type: functional, organism-based; conditions: HepG2 2.2.15; how it was run: as §4
# Hepatitis B virus [19] = assay: Antiviral activity against HBV infected in human HepG2.2.15 cells assessed as reduction in viral DNA levels incubated for 6 days by PCR analysis; type: functional, organism-based; conditions: HepG2 2.2.15, 144 h
# Hepatitis B virus [20] = assay: Inhibition of HBsAg secretion in HBV infected human HepG2.2.15 cells at 2 uM for 4 days by ELISA; type: functional, organism-based; conditions: HepG2 2.2.15; how it was run: as §4
# Hepatitis B virus [21] = assay: Inhibition of HBsAg secretion in HBV infected human HepAD38 cells at 2 uM for 4 days by ELISA; type: functional, organism-based; how it was run: as §4
# Hepatitis B virus [22] = assay: Antiviral activity against HBV infected in human HepG2.2.15 cells assessed as inhibition of intracellular viral RNA accumulation at 2 uM for 4 days by qPCR or qRT-PCR relative to control; type: functional, organism-based; conditions: HepG2 2.2.15; how it was run: as §4
# Hepatitis B virus [23] = assay: Inhibition of HBeAg secretion in HBV infected human HepG2.2.15 cells at 2 uM for 4 days by ELISA relative to control; type: functional, organism-based; conditions: HepG2 2.2.15; how it was run: as §4
# Hepatitis B virus [24] = assay: Antiviral activity against HBV infected in human HepAD38 cells assessed as inhibition of intracellular total viral RNA accumulation at 2 uM for 4 days by qPCR or qRT-PCR relative to control; type: functional; how it was run: as §4
# HepG2 2.2.15 = assay: Inhibition of reverse transcriptase in HBV infected in human HepG2.2.15 cells assessed as induction of intracellular viral RNA accumulation at 2 uM for 4 days by qPCR or qRT-PCR relative to control; type: cell-based; conditions: Hepatitis B virus
# Hepatitis B virus [25] = assay: Induction of capsid assembly of recombinant HBV core protein 149 (1 to 149 residues) at 10 uM incubated overnight by electron microscopy
# How it was run: (§5)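 Core protein N-terminal domain Cp149 (aa 1-149, 5 μM) incubated with compound (10 μM) or DMSO overnight at 37 °C in 150 mM NaCl, 50 mM HEPES, pH 7.4. Assembly is read by EM and by size-exclusion chromatography. In SEC, capsids elute early (about 1.08 mL) and dimers late (about 1.97 mL). Peak AUCs and the capsid/dimer AUC ratio are calculated.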
# Hepatitis B virus [26] = assay: Induction of capsid assembly of recombinant HBV core protein 149 (1 to 149 residues) assessed as Cp dimer peak AUC at 10 uM incubated overnight by UV detector based analysis (reference value: 1.63); how it was run: as §5
# Hepatitis B virus [27] = assay: Induction of capsid assembly of recombinant HBV core protein 149 (1 to 149 residues) at 10 uM incubated overnight by SEC analysis; how it was run: as §5
# Hepatitis B virus [28] = assay: Induction of capsid assembly of recombinant HBV core protein 149 (1 to 149 residues) assessed as capsid peak AUC at 10 uM incubated overnight by UV detector based analysis (reference value: 0.96); how it was run: as §5
# Hepatitis B virus [29] = assay: Induction of capsid assembly of recombinant HBV core protein 149 (1 to 149 residues) assessed as capsid peak AUC/Cp dimer peak AUC at 10 uM incubated overnight by UV detector based analysis (reference value: 0.59); how it was run: as §5
# [30] = Stability in pH 5.8 buffer assessed as compound remaining level at 37 degC by HPLC analysis; type: physicochemical; how it was run: as §2
# [31] = phosphate buffer, read-out: solubility
smiles,measurement,setting,value
Cc1cc(Nc2nn(C3CC3)c3cnc(S(=O)(=O)N4CCOCC4)cc23)ccc1F,microsomal CLint,[1],53.5 µL/min/mg
same,CC50,[2],> 100000 nM
same,microsomal CLint,[3],38 µL/min/mg
same,EC50,Hepatitis B virus [4],42 nM
C[C@H](Cn1cnc2c(N)ncnc21)OCP(=O)(O)O [TENOFOVIR ANHYDROUS],EC50,Hepatitis B virus [5],2520 nM
same,CC50,[6],15000 nM
same,EC50,Hepatitis B virus [7],840 nM
same,EC50,Hepatitis B virus [4],10 nM
Cc1cc(Nc2nn(C3CC3)c3cnc(S(=O)(=O)N4CCC(OC(=O)[C@@H](N)C(C)C)CC4)cc23)ccc1F.O=C(O)C(F)(F)F,Stability,[8],Stable
same,half-life,[9],18 h
same,Stability,[10],Unstable
Cc1cc(Nc2nn(C3CC3)c3cnc(S(=O)(=O)N4CCC(OC(=O)CN(C)C)CC4)cc23)ccc1F,solubility,[11],710 µg/mL
CS(=O)(=O)O.CS(=O)(=O)O.Cc1cc(Nc2nn(C3CC3)c3cnc(S(=O)(=O)N4CCC(OC(=O)CN(C)C)CC4)cc23)ccc1F,solubility,[11],7900 µg/mL
same,solubility,[12],7080 µg/mL
same,solubility,[13],230 µg/mL
same,solubility,[14]; [31],7690 µg/mL
Cc1cc(Nc2nn(C3CC3)c3cnc(S(=O)(=O)N4CCC(OC(=O)CN(C)C)CC4)cc23)ccc1F.O=C(O)/C=C\C(=O)O,solubility,[11],4200 µg/mL
same,solubility,[12],7930 µg/mL
same,solubility,[14]; BLD = below limit of detection,Bld
C=C1[C@H](CO)[C@@H](O)C[C@@H]1n1cnc2c(=O)[nH]c(N)nc21,EC50,Hepatitis B virus [5],> 10000 nM
same,CC50,[6],42100 nM
same,EC50,Hepatitis B virus [7],> 10000 nM
same,EC50,Hepatitis B virus [4],11 nM
O=S(=O)(c1cc2c(Nc3ccc(F)c(C(F)F)c3)nn(C3CC3)c2cn1)N1CCC(O)CC1,EC50,Hepatitis B virus [5],13 nM
same,selectivity ratio at 144 h,[15],> 1410
same,inhibition,Hepatitis B virus [16],Active
same,microsomal CLint,[1],6.9 µL/min/mg
same,inhibition,Hepatitis B virus [17],Active
same,CC50,[2],> 100000 nM
same,CC50,[6],> 100000 nM
same,inhibition,Hepatitis B virus [18],Active
same,EC50,Hepatitis B virus [19],42 nM
same,inhibition,Hepatitis B virus [20],inactive
same,inhibition,Hepatitis B virus [21],inactive
same,inhibition,Hepatitis B virus [22],Active
same,EC50,Hepatitis B virus [7],2.2 nM
same,EC50,Hepatitis B virus [4],71 nM
Cc1cc(Nc2nn(C3CC3)c3ccc(S(=O)(=O)N4CCOCC4)cc23)ccc1F,microsomal CLint,[1],26.9 µL/min/mg
same,CC50,[2],> 100000 nM
same,microsomal CLint,[3],41 µL/min/mg
same,EC50,Hepatitis B virus [4],57 nM
CCOC(=O)C1=C(CN2CCOCC2)NC(c2nccs2)=NC1c1ccc(F)cc1Br (stereo unspecified),EC50,Hepatitis B virus [5],42 nM
same,inhibition,Hepatitis B virus [23],Active
same,inhibition,Hepatitis B virus [24],Active
same,inhibition,Hepatitis B virus [16],Active
same,inhibition,Hepatitis B virus [17],Active
same,inhibition,Hepatitis B virus [18],Active
same,EC50,Hepatitis B virus [19],6.6 nM
same,inhibition,Hepatitis B virus [20],inactive
same,inhibition,Hepatitis B virus [21],inactive
same,EC50,Hepatitis B virus [7],6.3 nM
same,EC50,Hepatitis B virus [4],13 nM
Cc1cc(Nc2nn(C3CC3)c3cnc(S(=O)(=O)N4CCC(OC(=O)CN(C)C)CC4)cc23)ccc1F.Cl,solubility,[11],6900 µg/mL
same,solubility,[12],6750 µg/mL
same,solubility,[13],16 µg/mL
same,solubility,[14]; [31],40 µg/mL
Nc1ccn([C@@H]2CS[C@H](CO)O2)c(=O)n1 [LAMIVUDINE],EC50,Hepatitis B virus [5],> 10000 nM
same,CC50,[6],> 100000 nM
same,EC50,Hepatitis B virus [19],3.8 nM
same,EC50,Hepatitis B virus [7],> 10000 nM
same,EC50,Hepatitis B virus [4],70 nM
same,inhibition,HepG2 2.2.15,Active
CC(=O)O.Cc1cc(Nc2nn(C3CC3)c3cnc(S(=O)(=O)N4CCC(OC(=O)CN(C)C)CC4)cc23)ccc1F,solubility,[11],1110 µg/mL
same,solubility,[14]; BLD = below limit of detection,Bld
O=S(=O)(c1ccc2c(c1)c(Nc1cc(F)c(F)c(F)c1)nn2C1CC1)N1CCC(O)CC1,Activity,Hepatitis B virus [25],Active
same,AUC,Hepatitis B virus [26],0.39
same,Activity,Hepatitis B virus [27],Active
same,CC50,[2],100000 nM
same,AUC,Hepatitis B virus [28],0.56
same,AUC,Hepatitis B virus [29],1.43
same,EC50,Hepatitis B virus [4],270 nM
Cc1cc(Nc2nn(CCF)c3ccc(S(=O)(=O)N4CCOCC4)cc23)ccc1F,selectivity ratio at 144 h,[15],> 244
same,CC50,[2],> 100000 nM
same,EC50,Hepatitis B virus [4],410 nM
O=S(=O)(c1ccc2c(c1)c(Nc1ccc(F)c(C(F)F)c1)nn2C1CC1)N1CCC(O)CC1,selectivity ratio at 144 h,[15],47
same,CC50,[2],13600 nM
same,EC50,Hepatitis B virus [4],290 nM
Cc1cc(Nc2nn(C3CC3)c3cnc(S(=O)(=O)N4CCC(OC(=O)CN)CC4)cc23)ccc1F.O=C(O)C(F)(F)F,Stability,[8],74.2%
same,half-life,[9],1.29 h
same,Stability,[10],67.6%
same,Stability,[30],88.3%
